The results in this text go back to ChEMBL document CHEMBL1135489, “Structurally simple trichostatin A-like straight chain hydroxamates as potent histone deacetylase inhibitors” (J Med Chem, 2002).

The target in one assay is Histone deacetylase 1 (Homo sapiens, UniProt Q13547). Briefly: Inhibition against partially purified human histone deacetylase 1 (HDAC-1).
A further assay relates to DU-145. Briefly: Inhibitory concentration required to reduce DU145 tumor cell growth by 50% in MTT assay. In kind it is functional, cell-based. As to conditions: Homo sapiens. In a few lines:
(§1)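 Compound dilution series added to plated cells, 72 h at 37 °C, 5% CO2. MTT then added at 0.5 mg/mL final for 4 h. Solubilization buffer (50% DMF, 20% SDS, pH 4.7) added, incubated overnight, read at 570 with 630 reference. OD converted to cell number from each line's standard growth curve.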
(In general: Tetrazolium dyes change colour on reduction, which living cells bring about.)

The test system of a further assay is T-24. Briefly: Inhibitory concentration required to reduce T24 tumor cell growth by 50% in MTT assay. The assay is classed as functional, cell-based. As to conditions: Homo sapiens. The essentials:
as §1

A further assay relates to SW48. Briefly: Inhibitory concentration required to reduce SW48 tumor cell growth by 50% in MTT assay. In kind it is functional, cell-based. As to conditions: Homo sapiens. In a few lines: as §1
The next assay relates to MDA-MB-231. Nature of the assay: Inhibitory concentration required to reduce MDAmb 231 tumor cell growth by 50% in MTT assay. The assay is classed as functional, cell-based. The settings on record: Homo sapiens. The essentials: as §1
A further assay concerns NCI-H446. Nature of the assay: Inhibitory concentration required to reduce H446 tumor cell growth by 50% in MTT assay. The assay is classed as functional, cell-based. The settings on record: Homo sapiens. In a few lines:
as §1

Another assay has as its system MCF7. Briefly: Inhibitory concentration required to reduce MCF-7 tumor cell growth by 50% in MTT assay. In kind it is functional, cell-based. The settings on record: Homo sapiens. In a few lines: as §1
For another assay, the system named is HCT-116. Nature of the assay: Inhibitory concentration required to reduce HCT 116 tumor cell growth by 50% in MTT assay. The assay is classed as functional, cell-based. As to conditions: Homo sapiens. In a few lines:
as §1

The next assay relates to HMEC. Nature of the assay: Inhibitory concentration required to reduce normal human epithelial cell line (HMEC), growth by 50% in MTT assay. In kind it is functional, cell-based. In a few lines: as §1
The test system of a further assay is A549. Nature of the assay: Inhibitory concentration required to reduce A549 tumor cell growth by 50% in MTT assay. The settings on record: Homo sapiens. In kind it is functional, cell-based. The essentials: as §1

pIC50: −log10 of the molar value.

Chain of Histone deacetylase 1 (Q13547 whole entry): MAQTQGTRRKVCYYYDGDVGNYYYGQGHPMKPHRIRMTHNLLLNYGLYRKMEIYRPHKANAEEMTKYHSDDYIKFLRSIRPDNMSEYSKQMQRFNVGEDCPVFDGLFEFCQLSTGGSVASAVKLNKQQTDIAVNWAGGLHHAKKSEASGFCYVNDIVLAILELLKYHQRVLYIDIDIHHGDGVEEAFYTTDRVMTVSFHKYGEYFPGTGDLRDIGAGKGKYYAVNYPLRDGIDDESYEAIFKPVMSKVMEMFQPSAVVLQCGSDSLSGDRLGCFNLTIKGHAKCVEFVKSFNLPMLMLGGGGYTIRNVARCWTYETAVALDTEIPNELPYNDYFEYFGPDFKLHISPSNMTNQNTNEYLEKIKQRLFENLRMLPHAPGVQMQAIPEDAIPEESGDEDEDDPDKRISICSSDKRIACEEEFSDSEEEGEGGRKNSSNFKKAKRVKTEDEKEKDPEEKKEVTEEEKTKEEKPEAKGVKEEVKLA

As usually defined, the pIC50 is the negative decadic logarithm of the IC50, by convention in mol/L. A lower pIC50 goes with a large IC50. As for `O=C(CCCCC/C=C/c1ccc2ccccc2c1)NO`, the pIC50 against Histone deacetylase 1 was 8.22.

`O=C(CCCCCCC(=O)c1ccc(C(F)(F)F)cc1)NO` gave a pIC50 against Histone deacetylase 1 of 7.35.

Regarding `O=C(CCCCCCCc1ccc2ccccc2c1)NO`, at Histone deacetylase 1, the pIC50 is 7.60.

For `O=C(CCCCCCC(=O)c1cccnc1)NO`, at Histone deacetylase 1, the pIC50 was 6.82.

With `O=C(CCCCCCC(=O)c1ccc(N2CCN(c3ccccc3)CC2)cc1)NO`, the pIC50 with DU-145 was 5.26; in the assay with T-24 it was 5.15; in the assay with SW48 it was 5.60; against Histone deacetylase 1 it was 8.35; in the assay on MDA-MB-231 it was 6.10; with NCI-H446, 6.00. Also, the pIC50 with MCF7 was 5.70; in the assay on HCT-116, 5.40; with HMEC, less than 4.70; in the assay with A549, 5.30.

`CC(/C=C/C(=O)NO)=C\[C@@H](C)C(=O)c1ccc(N(C)C)cc1` [TRICHOSTATIN]: the pIC50 was 6.70 in the assay with DU-145; 6.82 in the assay with T-24; 7.00 in the assay with SW48; 7.05 in the assay with MDA-MB-231; 7.10 with NCI-H446; 7.00 in the assay with MCF7. Moreover, the pIC50 in the assay with HCT-116 is more than 7.30; in the assay with HMEC, 5.80; in the assay on A549, 6.80.
